Screens as filed in PubChem BioAssay.
A selection: hits, their analogues and other compounds. The true share with any hit is near 2.9%.
SENP1 FRET inh: SENP1 (human) catalytic domain inhibition; recombinant SENP1 catalytic domain, CyPet-SUMO1-YPet FRET cleavage; hit rate 0.21% among 360,000; inhibition, % at 10 µM; AID 624204;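 active means inhibition at least 30% at 10 µM, raw YFP signal under a set limit, fluorescence ratio 0.5 to 1.5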
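Test system: recombinant human SENP1 catalytic domain, His6-tagged / Medium: pH 8 Tris buffer with EDTA, NaCl, BME, BSA, NP40, catalase / Also added: SUMO1 FRET substrate flanked by Cypet and Ypet, 25 nM / Times: 50 min reaction at room temperature / Signal: FRET, CFP and YFP emission / Control set: no-enzyme low control and enzyme-plus-DMSO high control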
SENP6 inh: inhibitors of human SENP6 protease; Q9GZR1; hit rate 1.8% among 330,000; inhibition, % at 10 µM; AID 2599; Recombinant SENP6 catalytic domain, aminoluciferin luminescence;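 active means inhibition above about 50% at the single tested dose, limit read from the data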
HSP90 inh: HSP90 refolding inhibition in rabbit reticulocyte lysate; luciferase refolding luminescence, 3 h; inhibition, % at 5.6 µM; hit rate 0.91% among 290,000;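 active means inhibition above the screen-wide mean plus 3 SD, computed separately per campaign, cut at about 16% in these data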;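 further: inhibitors lower the luminescence because luciferase stays unfolded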
SENP7 block: inhibitors of human SENP7 protease; inhibition, % at 5 µM; AID 434973; hit rate 1.5% among 330,000; recombinant SENP7, Z-RLRGG-aminoluciferin luminescence, 40 min;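 active means inhibition above about 50% at the single test dose, limit read from the data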
SENP8 block-1: SENP8 protease inhibition; Q96LD8; purified SENP8, Z-RLRGG-aminoluciferin cleavage, luminescence; inhibition, % at 10 µM; hit rate 1.2% among 330,000; in the data active means inhibition above about 50%
SENP8 block-2: blocks human SENP8 cleavage of Nedd8 substrate; Q96LD8; recombinant SENP8, Nedd8 substrate fluorescence; inhibition, % at 20 µM; hit rate 0.64% among 360,000; in the data active means inhibition mostly above about 40%, no sharp cut-off; inactive means mostly below about 27%
HSP90 confirm: HSP90 inhibition, confirmation assay | shares compounds with HSP90 inh | rabbit reticulocyte lysate, luciferase refolding luminescence, 3 h | inhibition, % at 5.9 µM | hit rate 64% among 2,300 | AID 1846; in the data active means inhibition above about 18%
FLuc counter: firefly luciferase inhibition, HSP90 counter-screen; hit rate 48% among 2,300; inhibition, % at 5.9 µM; shares compounds with HSP90 inh; purified native firefly luciferase, luminescence;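 active means inhibition above the mean inhibition of all tested sample wells plus 3 SD, cut at about 10% in these data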
Target sequence (P08659 whole entry, looked up): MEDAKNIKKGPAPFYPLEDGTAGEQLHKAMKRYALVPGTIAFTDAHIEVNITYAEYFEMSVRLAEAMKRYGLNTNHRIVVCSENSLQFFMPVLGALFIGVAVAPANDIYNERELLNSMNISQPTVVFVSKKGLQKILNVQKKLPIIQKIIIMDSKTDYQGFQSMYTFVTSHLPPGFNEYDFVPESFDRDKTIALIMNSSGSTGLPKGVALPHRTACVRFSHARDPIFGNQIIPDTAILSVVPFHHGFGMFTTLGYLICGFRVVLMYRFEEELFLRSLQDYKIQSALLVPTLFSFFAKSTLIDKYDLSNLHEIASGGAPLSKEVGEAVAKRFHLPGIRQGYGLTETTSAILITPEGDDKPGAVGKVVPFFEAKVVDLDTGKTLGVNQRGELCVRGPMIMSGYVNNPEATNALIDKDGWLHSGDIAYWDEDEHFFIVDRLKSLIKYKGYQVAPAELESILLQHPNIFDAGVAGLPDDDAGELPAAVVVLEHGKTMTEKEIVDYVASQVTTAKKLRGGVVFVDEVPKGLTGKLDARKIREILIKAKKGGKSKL
SENP8 conf: confirmation of human SENP8 protease inhibitors | shares compounds with SENP7 block | Recombinant SENP8, Z-RLRGG-aminoluciferin luminescence, 60 min | inhibition, % at 12.5 µM | hit rate 40% among 6,200 | AID 488912;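 active means mean inhibition across replicates above about 50%, limit read from the data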
SENP6 conf: confirmation of human SENP6 protease inhibitors; shares compounds with SENP7 block; recombinant SENP6, Z-RLRGG-aminoluciferin luminescence; inhibition, % at 12.5 µM; hit rate 58% among 6,200; AID 488915
SENP7 conf: confirmation of human SENP7 protease inhibitors. shares compounds with SENP7 block. recombinant SENP7, Z-RLRGG-aminoluciferin luminescence, 40 min. inhibition, % at 12.5 µM. hit rate 69% among 6,200
Casp3 select: selectivity test for SENP inhibitors: human caspase-3 inhibition; shares compounds with SENP7 block; purified caspase-3, Z-DEVD-aminoluciferin luminescence, 60 min; inhibition, % at 12.5 µM; hit rate 60% among 6,200;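 active means mean inhibition above about 50%, limit read from the data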
Luc interf: luminescence interference (SENP counter-screen). shares compounds with SENP7 block. Pre-incubated SENP8/Z-RLRGG-aminoluciferin, luciferase luminescence interference. inhibition, % at 12.5 µM. hit rate 39% among 6,200. AID 488919;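 active means mean inhibition above about 50% when retested at one dose, limit read from the data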
Numbers stand for hits; – = inactive; · = no result shown.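 How the source made its calls, unless noted: active means mean inhibition above about 50% in the one-dose retest (limit read from the data); inactive means the rest.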

SMILES	SENP1 FRET inh	SENP6 inh	HSP90 inh	SENP7 block	SENP8 block-1	SENP8 block-2	HSP90 confirm	FLuc counter	SENP8 conf	SENP6 conf	SENP7 conf	Casp3 select	Luc interf
O=C(O)c1cccc(NC(=S)N/N=C/c2ccccn2)c1	–	–	35	77	62	–	61	49	77	76	95	–	75
COc1cc(SC)ccc1C(=O)Nc1ccc(Br)cn1	–	90.2	33.3	90.4	82.3	–	87.1	83.3	53.2	75.7	80.4	77.4	50.4
Cc1cccc2cc(-c3nc4ccc(C(=O)O)cc4[nH]3)c(=O)oc12	–	88	21	86	86	–	–	21	94	94	100	98	56
Cn1c(=N)n(CC(=O)c2ccc(Cl)c(Cl)c2)c2ccccc21	–	51	41	52	–	–	47	50	–	–	–	–	–
O=C(O)c1cc(-c2ccc3ccccc3n2)nc2ccccc12	–	–	–	–	–	–	·	·	·	·	·	·	·
Cc1c(C)c2ccc(OCC(=O)Nc3nccs3)cc2oc1=O	–	56	58	84	51	–	73	56	–	–	–	–	–
COc1ccc(NC(=O)COC(=O)CNS(=O)(=O)/C=C/c2ccccc2)cc1OC	–	–	·	–	–	–	·	·	·	·	·	·	·
COc1cccc(C2N=C(c3ccccc3C)NO2)c1OC (stereo not given)	–	–	–	–	–	–	·	·	·	·	·	·	·
CCOC(=O)c1ccc(NC(=S)Nc2ccccc2)cc1	–	–	–	–	–	–	·	·	·	·	·	·	·
Cn1cccc1C(=O)NC(=O)COC(=O)C12CC3CC(CC(O)(C3)C1)C2	–	54.1	42.8	61.9	–	–	53.7	44.2	61.6	58.5	82.5	84.5	–
COc1cccc(CN2CC(C(=O)N(C)CCCC3CCCC3)CCC2=O)c1 (stereo not given)	–	–	–	–	–	–	·	·	·	·	·	·	·
CC(C)c1nc2cc(C(=O)N3CCN(c4cnccn4)CC3)ccc2o1	–	–	–	–	–	–	·	·	·	·	·	·	·
O=C(O)c1ccc(N/N=C/c2cc(Br)cs2)cc1	–	99.0	49.7	99.7	96.7	–	69.5	71.1	98.1	98.9	101.8	–	97.2
COc1ccc(-c2nsc3c(N4CCCCC4C)ncnc23)cc1 (stereo not given)	–	88	78	78	81	–	83	80	68	71	76	76	–
Nc1nnn(-c2ccccc2)c1-c1ccccc1	–	–	·	–	–	–	·	·	·	·	·	·	·
COc1cc(/C=N/Nc2ccccc2[N+](=O)[O-])cc(OC)c1O	–	–	–	–	–	–	·	·	·	·	·	·	·
COc1ccc(/C=N/c2oc(-c3ccccc3)cc2C#N)cc1OC	–	–	–	–	–	–	·	·	·	·	·	·	·
Cc1c(Cl)cccc1NC(=S)NCC(c1cccnc1)N(C)C (stereo not given)	–	–	–	–	–	–	·	·	·	·	·	·	·
CCOc1ccc(-c2cnc3ccccc3n2)cc1	–	96	42	98	93	–	86	80	–	61	79	88	58
COc1cc(OC)cc(C(=O)NNC(=O)CCC(=O)c2cc(C)sc2C)c1	–	–	·	–	–	–	·	·	·	·	·	·	·
COc1cccc(NC(=O)c2ccc3c(c2)OCCO3)c1	–	94	45	97	94	–	55	40	97	98	102	97	96
COc1cccc(CNC(C)(C)CO)c1OCc1ccc(Cl)cc1	–	–	–	–	–	–	·	·	·	·	·	·	·
Cc1cc(C(=O)Nc2cccc(C(=O)O)c2)oc1C	–	92	86	98	92	–	92	79	95	95	100	86	94
O=C(O)COn1c(-c2ccccc2)nc2ccc(Cl)cc21	–	–	–	–	–	–	·	·	·	·	·	·	·
O=C(NCc1ccco1)c1ccc(CNc2c(N3CCCCC3)c(=O)c2=O)cc1	–	–	–	–	–	–	·	·	·	·	·	·	·
SMILES	SENP1 FRET inh	SENP6 inh	HSP90 inh	SENP7 block	SENP8 block-1	SENP8 block-2	HSP90 confirm	FLuc counter	SENP8 conf	SENP6 conf	SENP7 conf	Casp3 select	Luc interf
Cc1ccc2c(c1)-c1nc3ccccc3cc1C2=NC1CCCCC1	–	·	–	·	·	–	·	·	·	·	·	·	·
Cc1cc(/C=c2/sc3nc4ccccc4n3c2=O)c(C)n1-c1ccccn1	–	79	60	–	91	–	90	81	–	54	–	64	–
COc1ccccc1-[n+]1c(C)cc(/C=C2\Sc3ccccc3N2C)cc1C	–	–	–	–	–	–	·	·	·	·	·	·	·
COc1ccc(S(=O)(=O)N(C)c2ccc(C(=O)NCC3CCCO3)cc2)cc1OC (stereo not given)	–	–	–	–	–	–	·	·	·	·	·	·	·
COc1ccc2oc(C(=O)Nc3ccccn3)c(C)c2c1	–	87	25	92	77	–	46	34	85	85	98	88	88
CCCCOc1ccc(-c2ncc(C(=O)O)c(C)n2)cc1	–	86	38	88	80	–	63	18	88	87	98	–	64
O=C(N/N=C/c1sc2ccccc2c1O)c1ccccc1	–	–	–	–	–	–	·	·	·	·	·	·	·
Cc1nn(-c2ccccc2Cl)c(Cl)c1/C=N/Nc1cccc(C(=O)O)c1	–	97.5	32.8	95.2	96.9	–	60.7	77.2	99.4	100.6	103.4	90.7	98.4
CCC1=CC(c2ccccc2)n2ncnc2N1 (stereo not given)	–	–	·	–	–	–	·	·	·	·	·	·	·
CC(C)(C)n1ncc2c(=O)n(Cc3cccc(Cn4cnc5c(cnn5C(C)(C)C)c4=O)c3F)cnc21	–	–	·	–	–	–	·	·	·	·	·	·	·
COc1ccc(-n2cc(C(=O)c3ccccc3O)cn2)cc1	–	95	34	100	94	–	52	40	96	98	102	96	95
Cc1cnc(NC(=O)COc2ccc3c(c2)CCC3)s1	–	52.3	17.6	–	–	–	31.6	23.3	–	–	–	–	–
CCC(C)c1ccc(NC(=O)c2cccs2)cc1 (stereo not given)	–	90	17	84	87	–	24	–	92	93	99	76	82
CC(C)(C)OC(=O)N1CCC(C(=O)Nc2cccc(C(=O)NCc3ccccc3)c2)CC1	–	·	·	·	·	–	·	·	·	·	·	·	·
